Entries after “also recorded” stand apart in the source; their conditions may differ. Where no end group is shown, it is not given here.
Experiments:
[1] = target: T1, hPD-L1 (Homo sapiens, UniProt Q9NZQ7); test: Radiolabeled binding assay on immobilized hPD-L1; settings: for effect of mutation on hPD-L1 binding (alanine scanning): [35S]-labeled SPAM variants, binding normalized to [35S]-SPAM, n=3
[2] = target: mPD-L1 (Mus musculus, UniProt Q9EP73); test: Radiolabeled binding assay on immobilized mPD-L1; settings: radioactive binding assay
How it was run: (§1)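 Peptide mRNA was translated in rabbit reticulocyte lysate with [35S]-methionine (2 μCi per 10 pmol template, 30 °C, 1 h). The resulting fusions were purified on oligo-dT agarose and tested for pull-down by the immobilized target protein, read as bead-retained radioactivity.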

[3] = target: hPD-L1 expressed on CHO-hPD-L1 cells (Homo sapiens, UniProt Q9NZQ7); test: Antibody competition by flow cytometry, CHO-hPD-L1; assay type: cell-based; settings: pre-treatment 0–20 μM
[4] = Serum stability of [35S]-SPAM read out by binding to hPD-L1; assay type: in vitro ADME; settings: [35S]-labeled SPAM, 25% human serum, 37 °C, up to eight hours
[5] = target: T1, hPD-L1; test: Radiolabeled binding assay on immobilized hPD-L1*; settings: radioactive binding assay
How it was run: as §1

[6] = target: T2, hPD-L2* (Homo sapiens, UniProt Q9BQ51); test: Radiolabeled binding assay on immobilized hPD-L2*; settings: radioactive binding assay
T2 sequence (Q9BQ51 20-220): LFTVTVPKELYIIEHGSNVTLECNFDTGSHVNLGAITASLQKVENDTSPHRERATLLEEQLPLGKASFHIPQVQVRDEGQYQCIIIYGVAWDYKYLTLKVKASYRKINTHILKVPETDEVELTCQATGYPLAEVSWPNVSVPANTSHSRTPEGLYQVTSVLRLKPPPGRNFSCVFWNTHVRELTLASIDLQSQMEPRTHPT
How it was run: as §1

[7] = target: hPD-L1/mPD-1 interaction (Homo sapiens, UniProt Q9NZQ7); test: ELISA/IP assay of the hPD-L1/mPD-1 interaction; assay type: biochemical; settings: 10 μM SPAM, hPD-L1 and mPD-1 100 nM
[8] = target: T1, hPD-L1; settings: read-out: previously reported KD values PD-1/hPD-L1; cited from earlier work

Chain of mPD-L1 (Q9EP73 19-239 limits assumed): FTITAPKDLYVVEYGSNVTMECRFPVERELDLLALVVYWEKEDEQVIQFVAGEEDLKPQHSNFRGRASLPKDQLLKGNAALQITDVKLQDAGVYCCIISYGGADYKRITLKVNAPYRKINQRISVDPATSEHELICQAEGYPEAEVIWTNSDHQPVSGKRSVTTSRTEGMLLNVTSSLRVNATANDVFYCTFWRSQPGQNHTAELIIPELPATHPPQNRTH

D6A: SPAM variant with alanine substituted at position 6 (MPIFLAHILNKFWILHYAGSGSSG; also: [35S]-labeled methionine, peptide-RNA fusion)
effect of mutation on hPD-L1 binding (alanine scanning) [1]: completely abolished

L15A: SPAM variant with alanine substituted at position 15 (MPIFLDHILNKFWIAHYAGSGSSG; also: [35S]-labeled methionine, peptide-RNA fusion)
effect of mutation on hPD-L1 binding (alanine scanning) [1]: completely abolished

MRIFAVFIFMTYWHLLNA [hPD-L1 signal peptide, reference compound]
binding of hPD-L1 signal peptide-mRNA fusion to hPD-L1 beads ([1]; streptavidin agarose beads loaded with 1.1 μM hPD-L1 (1,100 pmol)): some binding

C#CC[C@H](NC(=O)CNC(=O)[C@H](CO)NC(=O)[C@H](C)NC(=O)[C@H](Cc1ccc(O)cc1)NC(=O)[C@H](Cc1c[nH]cn1)NC(=O)[C@H](CC(C)C)NC(=O)[C@@H](NC(=O)[C@H](Cc1c[nH]c2ccccc12)NC(=O)[C@H](Cc1ccccc1)NC(=O)[C@H](CCCCN)NC(=O)[C@H](CC(N)=O)NC(=O)[C@H](CC(C)C)NC(=O)[C@@H](NC(=O)[C@H](Cc1c[nH]cn1)NC(=O)[C@H](CC(=O)O)NC(=O)[C@H](CC(C)C)NC(=O)[C@H](Cc1ccccc1)NC(=O)[C@@H](NC(=O)[C@@H]1CCCN1C(=O)[C@@H](N)CCSC)[C@@H](C)CC)[C@@H](C)CC)[C@@H](C)CC)C(N)=O (stereo in doubt) [SPAM]
[35S]-labeled SPAM binding to mPD-L1 [2]: no significant binding; also recorded: not pulled-down; also recorded: essentially no binding
blocking of Fluorescein-16373 binding to CHO-hPD-L1 ([3]; 50 nM FAM-16373, flow cytometry): blocking
blocking of Fluorescein-16377 binding to CHO-hPD-L1 ([3]; 50 nM FAM-16377, flow cytometry): blocking
[35S]-labeled SPAM binding to immobilized hPD-L1 ([1]; 75 pmol hPD-L1 on streptavidin agarose, 4 °C, 1 h): efficiently pulled-down
loss of binding to hPD-L1 after incubation in human serum [4]: ~ 25%
[35S]-labeled SPAM binding to hPD-L1* [5]: captured
[35S]-labeled SPAM binding to hPD-L2* [6]: no significant binding; also recorded: essentially no binding
disruption of PD-1 binding to hPD-L1 at 10 μM [7]: almost completely disrupted

K11A: SPAM variant with alanine substituted at position 11 (MPIFLDHILNAFWILHYAGSGSSG; also: [35S]-labeled methionine, peptide-RNA fusion)
effect of mutation on hPD-L1 binding (alanine scanning) [1]: completely abolished

I14A: SPAM variant with alanine substituted at position 14 (MPIFLDHILNKFWALHYAGSGSSG; also: [35S]-labeled methionine, peptide-RNA fusion)
effect of mutation on hPD-L1 binding (alanine scanning) [1]: completely abolished

H7A: SPAM variant with alanine substituted at position 7 (MPIFLDAILNKFWILHYAGSGSSG; also: [35S]-labeled methionine, peptide-RNA fusion)
effect of mutation on hPD-L1 binding (alanine scanning) [1]: completely abolished

F12A: SPAM variant with alanine substituted at position 12 (MPIFLDHILNKAWILHYAGSGSSG; also: [35S]-labeled methionine, peptide-RNA fusion)
effect of mutation on hPD-L1 binding (alanine scanning) [1]: completely abolished

N10A: SPAM variant with alanine substituted at position 10 (MPIFLDHILAKFWILHYAGSGSSG; also: [35S]-labeled methionine, peptide-RNA fusion)
effect of mutation on hPD-L1 binding (alanine scanning) [1]: completely abolished

F4A: SPAM variant with alanine substituted at position 4 (MPIALDHILNKFWILHYAGSGSSG; also: [35S]-labeled methionine, peptide-RNA fusion)
effect of mutation on hPD-L1 binding (alanine scanning) [1]: little or no significant influence

I8A: SPAM variant with alanine substituted at position 8 (MPIFLDHALNKFWILHYAGSGSSG; also: [35S]-labeled methionine, peptide-RNA fusion)
effect of mutation on hPD-L1 binding (alanine scanning) [1]: little or no significant influence

W13A: SPAM variant with alanine substituted at position 13 (MPIFLDHILNKFAILHYAGSGSSG; also: [35S]-labeled methionine, peptide-RNA fusion)
effect of mutation on hPD-L1 binding (alanine scanning) [1]: completely abolished

L5A: SPAM variant with alanine substituted at position 5 (MPIFADHILNKFWILHYAGSGSSG; also: [35S]-labeled methionine, peptide-RNA fusion)
effect of mutation on hPD-L1 binding (alanine scanning) [1]: little or no significant influence

A18: SPAM variant with glycine substituted for alanine at position 18 (MPIFLDHILNKFWILHYGGSGSSG; also: [35S]-labeled methionine, peptide-RNA fusion)
effect of mutation on hPD-L1 binding (alanine scanning) [1]: completely abolished

L9A: SPAM variant with alanine substituted at position 9 (MPIFLDHIANKFWILHYAGSGSSG; also: [35S]-labeled methionine, peptide-RNA fusion)
effect of mutation on hPD-L1 binding (alanine scanning) [1]: little or no significant influence

I3A: SPAM variant with alanine substituted at position 3 (MPAFLDHILNKFWILHYAGSGSSG; also: [35S]-labeled methionine, peptide-RNA fusion)
effect of mutation on hPD-L1 binding (alanine scanning) [1]: little or no significant influence

H16A: SPAM variant with alanine substituted at position 16 (MPIFLDHILNKFWILAYAGSGSSG; also: [35S]-labeled methionine, peptide-RNA fusion)
effect of mutation on hPD-L1 binding (alanine scanning) [1]: completely abolished

P2A: SPAM variant with alanine substituted at position 2 (MAIFLDHILNKFWILHYAGSGSSG; also: [35S]-labeled methionine, peptide-RNA fusion)
effect of mutation on hPD-L1 binding (alanine scanning) [1]: decreased levels of hPD-L1 binding

B1: mPD-1: extracellular domain of murine PD-1 (L25 to S157, C83S) with HA tag and His tag (protein)
chain: MALEVPNGPWRSLTFYPAWLTVSEGANATFTCSLSNWSEDLMLNWNRLSPSNQTEKQAAFSNGLSQPVQDARFQIIQLPNRHDFHMNILDTRRNDSGIYLCGAISLHPKAKIEESPGAELVVTERILETSTRYPS
modifications: left off: HA tag (…), C-terminal, kept | His tag, C-terminal, state not stated
Kd [8]: 4 to 8 µM
